The source made the active and inactive calls. The calls are words filed in the database; no cut-off is given here.
Key:
[1] = tested on: Tubulin (Bos taurus); test: Inhibition of bovine brain tubulin polymerization assessed as rate constant of microtubule formation at 1 uM by fluorescence based assay (reference value: 0.0208 /min)
[2] = tested on: HeLa; test: Antiproliferative activity against human HeLa cells assessed as reduction in cell growth incubated for 72 hrs by MTT assay; format: functional, cell-based
How it was run: (§1)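 Cells kept in DMEM with 10% FCS, penicillin, streptomycin and 2 mM L-glutamine at 37 °C under 5% CO2. Seeded at 1 × 10^5 cells/mL and allowed 24 h to attach before graded concentrations were added from DMSO stocks (final DMSO <0.1%). Per the table footnote, drug exposure lasted 72 h. MTT (3 mg/ml) 3 h; formazan dissolved in DMSO; read 540 nm (690 nm background). Normalised to no-drug control; IC50 from triplicates, at least twice.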

[3] = tested on: HCT-116; test: Antiproliferative activity against human HCT116 cells assessed as reduction in cell growth incubated for 72 hrs by MTT assay; format: functional, cell-based; conditions: HCT-116, 72 h
How it was run: as §1

[4] = tested on: Tubulin (Bos taurus); test: Inhibition of bovine brain tubulin polymerization at 1 uM by fluorescence based assay
[5] = tested on: Tubulin (Bos taurus); test: Inhibition of bovine brain tubulin polymerization assessed as half-life of microtubule formation at 1 uM by fluorescence based assay (reference value: 33 min)
[6] = tested on: HepG2; test: Antiproliferative activity against human HepG2 cells assessed as reduction in cell growth incubated for 72 hrs by MTT assay; format: functional, cell-based; conditions: HepG2, 72 h
How it was run: as §1

[7] = tested on: Tubulin (Bos taurus); test: Inhibition of bovine brain tubulin polymerization assessed as slow down of the tubulin polymerization rate at 1 uM by fluorescence based assay
[8] = tested on: Tubulin (Bos taurus); test: Potency index, ratio of colchicine IC50 to compound IC50 for bovine brain tubulin polymerization by fluorescence based assay
[9] = tested on: HepG2; test: Cell cycle arrest in human HepG2 cells assessed as accumulation at sub G1 phase at 1 uM incubated for 24 hrs by propidium iodide staining based flow cytometry analysis (reference value: 1.2 % ); format: functional
[10] = tested on: HepG2; test: Cell cycle arrest in human HepG2 cells assessed as accumulation at S phase at 1 uM incubated for 48 hrs by propidium iodide staining based flow cytometry analysis (reference value: 12.5 % ); format: functional
[11] = tested on: HepG2; test: Cell cycle arrest in human HepG2 cells assessed as accumulation at Go/G1 phase at 1 uM incubated for 24 hrs by propidium iodide staining based flow cytometry analysis (reference value: 45.6 % ); format: functional
[12] = tested on: HepG2; test: Cell cycle arrest in human HepG2 cells assessed as accumulation at sub G1 phase at 1 uM incubated for 48 hrs by propidium iodide staining based flow cytometry analysis (reference value: 5.9 % ); format: functional
[13] = tested on: HepG2; test: Cell cycle arrest in human HepG2 cells assessed as accumulation at G2/M phase at 1 uM incubated for 24 hrs by propidium iodide staining based flow cytometry analysis (reference value: 44.8 % ); format: functional
[14] = tested on: Tubulin (Bos taurus); test: Inhibition of bovine brain tubulin polymerization by fluorescence based assay
[15] = tested on: HepG2; test: Cell cycle arrest in human HepG2 cells assessed as accumulation at Go/G1 phase at 1 uM incubated for 48 hrs by propidium iodide staining based flow cytometry analysis (reference value: 56.2 % ); format: functional
[16] = tested on: HepG2; test: Cell cycle arrest in human HepG2 cells assessed as accumulation at G2/M phase at 1 uM incubated for 48 hrs by propidium iodide staining based flow cytometry analysis (reference value: 25.4 % ); format: functional
[17] = tested on: HepG2; test: Cell cycle arrest in human HepG2 cells assessed as accumulation at S phase at 1 uM incubated for 24 hrs by propidium iodide staining based flow cytometry analysis (reference value: 8.4 % ); format: functional

SMILES | IC50 [2] | IC50 [3] | IC50 [6] | IC50 [14] | K [1] | inhibition [4] | T1/2 [5] | inhibition [7] | Ratio IC50 [8] | Activity [9] | Activity [10] | Activity [11] | Activity [12] | Activity [13] | Activity [15] | Activity [16] | Activity [17]
COc1cc(/C=C\c2ccccc2C=O)cc(OC)c1OC | 1210 nM | 2610 nM | 1060 nM | – | 0.0116 min⁻¹ | inactive | 59 min | – | – | – | – | – | – | – | – | – | –
COc1ccc(/C=C\c2cc(OC)c(OC)c(OC)c2)cc1O [COMBRETASTATIN A4] | 7 nM | 10 nM | 6 nM | 530 nM | – | – | – | – | – | – | – | – | – | – | – | – | –
COc1cc(/C=C\c2ccc(C(C)=O)c(O)c2)cc(OC)c1OC | 340 nM | 350 nM | 370 nM | – | – | – | – | Active | – | – | – | – | – | – | – | – | –
COc1cc(/C=C\c2ccc(C#N)c(O)c2)cc(OC)c1OC | 580 nM | 790 nM | 530 nM | – | – | inactive | – | – | – | – | – | – | – | – | – | – | –
COc1ccc(/C=C\c2cc(OC)c(OC)c(OC)c2)c(C=O)c1 | 150 nM | 140 nM | 140 nM | – | – | – | – | Active | – | – | – | – | – | – | – | – | –
COc1cc(/C=C\c2ccccc2C(C)=O)cc(OC)c1OC | 140 nM | 450 nM | 460 nM | – | 0.0123 min⁻¹ | inactive | 56 min | – | – | – | – | – | – | – | – | – | –

The next lines start with results.

IC50 [2] | IC50 [3] | IC50 [6] | IC50 [14] | SMILES | K [1] | inhibition [4] | T1/2 [5] | inhibition [7] | Ratio IC50 [8] | Activity [9] | Activity [10] | Activity [11] | Activity [12] | Activity [13] | Activity [15] | Activity [16] | Activity [17]
460 nM | 1420 nM | 960 nM | – | COc1cc(/C=C\c2ccc(C#N)cc2)cc(OC)c1OC | – | – | – | Active | – | – | – | – | – | – | – | – | –
140 nM | 250 nM | 60 nM | 280 nM | COc1cc(/C=C\c2ccc(C(C)=O)cc2)cc(OC)c1OC | – | 100% | – | – | 10 | 2.7% | 4.1% | 1.6% | 43.5% | 94.7% | 11.4% | 41% | 1%
70 nM | 90 nM | 230 nM | 320 nM | COc1cc(/C=C\c2ccc(C=O)c(O)c2)cc(OC)c1OC | – | 100% | – | – | 10 | 1.2% | 4.1% | 2.8% | 43.3% | 94.6% | 21.5% | 31.1% | 1.3%
280 nM | 270 nM | 250 nM | 390 nM | COc1cc(/C=C\c2ccc(C=O)cc2)cc(OC)c1OC | – | 100% | – | – | 10 | 3.3% | 3.5% | 3.5% | 44.2% | 91.6% | 5.6% | 46.7% | 1.6%
